Test results: ChEMBL document CHEMBL1130165 (J Med Chem, 1997)
Converted amounts (≈) assume the structure as drawn.

How the values were obtained:
[1] = Ratio of solubility to that of paclitaxel solubility; format: ADME
[2] = Aqueous solubility was determined; format: physicochemical; conditions: aqueous medium (not further specified)
[3] = system: B16; experiment: Ratio of ED50 of compound to that of ED50 of paclitaxel; ED50 expressed as concentration which produces 50% inhibition of proliferation of B16 melanoma cells after 40h incubation; format: functional, Mus musculus
Procedure, shortened: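 B16 melanoma cells were incubated with compound for 40 h. Each value is expressed as a ratio to the paclitaxel ED50.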

[4] = target: Tubulin beta-1 chain (Homo sapiens) (UniProt Q9H4B7); experiment: Ratio of ED50 of compound to that of ED50 of paclitaxel; ED50 expressed as concentration which causes polymerization of 50% of the tubulin in microtubule assembly assay (in vitro); format: functional
Chain of Tubulin beta-1 chain (Homo sapiens) (Q9H4B7 whole entry): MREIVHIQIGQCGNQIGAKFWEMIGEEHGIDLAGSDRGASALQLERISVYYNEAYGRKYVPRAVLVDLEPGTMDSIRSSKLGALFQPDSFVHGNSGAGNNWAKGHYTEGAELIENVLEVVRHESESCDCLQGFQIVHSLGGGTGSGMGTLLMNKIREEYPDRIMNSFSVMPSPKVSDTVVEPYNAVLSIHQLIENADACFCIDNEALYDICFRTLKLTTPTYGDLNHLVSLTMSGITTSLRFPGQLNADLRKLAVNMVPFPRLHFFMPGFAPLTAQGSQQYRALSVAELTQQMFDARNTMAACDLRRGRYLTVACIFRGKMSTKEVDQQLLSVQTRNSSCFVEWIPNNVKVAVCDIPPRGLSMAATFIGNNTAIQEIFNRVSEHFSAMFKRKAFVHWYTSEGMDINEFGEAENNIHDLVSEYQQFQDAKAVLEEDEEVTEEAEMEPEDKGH
Procedure, shortened: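 In vitro microtubule assembly assay. […] Each compound's ED50 is expressed as a ratio to the paclitaxel ED50.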

[5] = Aqueous solubility was determined; range 6.8-8.4; format: physicochemical; conditions: aqueous medium (not further specified)
[6] = Ratio of solubility to that of paclitaxel solubility; range 23-28; format: ADME
[7] = Aqueous solubility was determined; range 5-6; format: physicochemical; conditions: aqueous medium (not further specified)
[8] = Ratio of solubility to that of paclitaxel solubility; range 17-20; format: ADME

Compound | Ratio [1] | solubility [2] [µg/mL] | ED50 ratio [4] | ED50 ratio [3] | further results
CCOC(=O)N[C@H]([C@@H](O)C(=O)O[C@H]1C[C@@]2(O)[C@@H](OC(=O)c3ccccc3)[C@H]3[C@](C)(C(=O)[C@H](O)C(=C1C)C2(C)C)[C@@H](O)CC1OC[C@]13OC(C)=O)C(C)(C)C (some centres undefined) | 32 | 9.7 (≈ 12.8 µM) |  | 3.4 | 
CC(=O)O[C@@]12COC1C[C@H](O)[C@@]1(C)C(=O)[C@H](O)C3=C(C)[C@@H](OC(=O)[C@H](O)[C@@H](NC(=O)c4ccccc4)C(C)(C)C)C[C@@](O)([C@@H](OC(=O)c4ccccc4)[C@@H]12)C3(C)C (some centres undefined) [BUTITAXEL] | 9.3 | 2.8 (≈ 3.54 µM) |  | 7.5 | 
CCC(CC)C(=O)N[C@H]([C@@H](O)C(=O)O[C@H]1C[C@@]2(O)[C@@H](OC(=O)c3ccccc3)[C@H]3[C@](C)(C(=O)[C@H](O)C(=C1C)C2(C)C)[C@@H](O)CC1OC[C@]13OC(C)=O)C(C)(C)C (some centres undefined) |  |  | 1.7 | 26 | 
CC(=O)O[C@@]12COC1C[C@H](O)[C@@]1(C)C(=O)[C@H](O)C3=C(C)[C@@H](OC(=O)[C@H](O)[C@@H](NC(=O)c4ccco4)C(C)(C)C)C[C@@](O)([C@@H](OC(=O)c4ccccc4)[C@@H]12)C3(C)C (some centres undefined) | 73 | 22 (≈ 28.1 µM) |  | 2.1 | 
CC(=O)O[C@@]12COC1C[C@H](O)[C@@]1(C)C(=O)[C@H](O)C3=C(C)[C@@H](OC(=O)[C@H](O)[C@@H](NC(=O)C4CCCC4)C(C)(C)C)C[C@@](O)([C@@H](OC(=O)c4ccccc4)[C@@H]12)C3(C)C (some centres undefined) |  |  | 1.5 | 1.4 | 
CC(=O)O[C@@]12COC1C[C@H](O)[C@@]1(C)C(=O)[C@H](O)C3=C(C)[C@@H](OC(=O)[C@H](O)[C@@H](NC(=O)Cc4cccs4)C(C)(C)C)C[C@@](O)([C@@H](OC(=O)c4ccccc4)[C@@H]12)C3(C)C (some centres undefined) | 23 | 6.7 (≈ 8.25 µM) |  | 3.3 | 
CC(=O)O[C@H]1C(=O)[C@@]2(C)[C@H]([C@H](OC(=O)c3ccccc3)[C@]3(O)C[C@H](OC(=O)[C@H](O)[C@@H](NC(=O)c4ccccc4)c4ccccc4)C(C)=C1C3(C)C)[C@]1(OC(C)=O)CO[C@@H]1C[C@@H]2O [PACLITAXEL] | 1 |  |  | 1 | 
CC(=O)O[C@@]12COC1C[C@H](O)[C@@]1(C)C(=O)[C@H](O)C3=C(C)[C@@H](OC(=O)[C@H](O)[C@@H](NC(=O)C4CCCCC4)C(C)(C)C)C[C@@](O)([C@@H](OC(=O)c4ccccc4)[C@@H]12)C3(C)C (some centres undefined) | 150 | 45 (≈ 56.4 µM) |  | 3.8 | 
CC(=O)O[C@@]12COC1C[C@H](O)[C@@]1(C)C(=O)[C@H](O)C3=C(C)[C@@H](OC(=O)[C@H](O)[C@@H](NC(=O)OC(C)(C)C)C(C)(C)C)C[C@@](O)([C@@H](OC(=O)c4ccccc4)[C@@H]12)C3(C)C (some centres undefined) | 110 | 33 (≈ 41.9 µM) |  | 0.4 | 
CC(=O)O[C@@]12COC1C[C@H](O)[C@@]1(C)C(=O)[C@H](O)C3=C(C)[C@@H](OC(=O)[C@H](O)[C@@H](NC(=O)c4sccc4C)C(C)(C)C)C[C@@](O)([C@@H](OC(=O)c4ccccc4)[C@@H]12)C3(C)C (some centres undefined) |  |  | 1.4 | 1.3 | 
CCCOC(=O)N[C@H]([C@@H](O)C(=O)O[C@H]1C[C@@]2(O)[C@@H](OC(=O)c3ccccc3)[C@H]3[C@](C)(C(=O)[C@H](O)C(=C1C)C2(C)C)[C@@H](O)CC1OC[C@]13OC(C)=O)C(C)(C)C (some centres undefined) |  |  | 1.7 | 1.5 | 
CC(=O)O[C@@]12COC1C[C@H](O)[C@@]1(C)C(=O)[C@H](O)C3=C(C)[C@@H](OC(=O)[C@H](O)[C@@H](NC(=O)OC(C)C)C(C)(C)C)C[C@@](O)([C@@H](OC(=O)c4ccccc4)[C@@H]12)C3(C)C (some centres undefined) | 1.7 | 0.5 (≈ 0.646 µM) |  | 1.2 | 
CC(=O)O[C@@]12COC1C[C@H](O)[C@@]1(C)C(=O)[C@H](O)C3=C(C)[C@@H](OC(=O)[C@H](O)[C@@H](NC(=O)C4CCC4)C(C)(C)C)C[C@@](O)([C@@H](OC(=O)c4ccccc4)[C@@H]12)C3(C)C (some centres undefined) | 80 | 24 (≈ 31.2 µM) |  | 3 | 
CC(=O)O[C@@]12COC1C[C@H](O)[C@@]1(C)C(=O)[C@H](O)C3=C(C)[C@@H](OC(=O)[C@H](O)[C@@H](NC(=O)C4CC4)C(C)(C)C)C[C@@](O)([C@@H](OC(=O)c4ccccc4)[C@@H]12)C3(C)C (some centres undefined) | 150 | 45 (≈ 59.5 µM) |  | 2.1 | 

Second part, led by results:

Ratio [1] | solubility [2] [µg/mL] | ED50 ratio [4] | Compound | ED50 ratio [3] | further results
1.8 | 0.5 (≈ 0.629 µM) |  | CC(=O)O[C@@]12COC1C[C@H](O)[C@@]1(C)C(=O)[C@H](O)C3=C(C)[C@@H](OC(=O)[C@H](O)[C@@H](NC(=O)c4cccn4C)C(C)(C)C)C[C@@](O)([C@@H](OC(=O)c4ccccc4)[C@@H]12)C3(C)C (some centres undefined) | 1.2 | 
 |  | 1.6 | CC(=O)O[C@@]12COC1C[C@H](O)[C@@]1(C)C(=O)[C@H](O)C3=C(C)[C@@H](OC(=O)[C@H](O)[C@@H](NC(=O)c4ccoc4)C(C)(C)C)C[C@@](O)([C@@H](OC(=O)c4ccccc4)[C@@H]12)C3(C)C (some centres undefined) | 2.3 | 
 |  | 0.42 | CC(=O)O[C@@]12COC1C[C@H](O)[C@@]1(C)C(=O)[C@H](O)C3=C(C)[C@@H](OC(=O)[C@H](O)[C@@H](NC(=O)c4cccs4)C(C)(C)C)C[C@@](O)([C@@H](OC(=O)c4ccccc4)[C@@H]12)C3(C)C (some centres undefined) | 0.53 | solubility [5]: 8.4 µg/mL (≈ 10.5 µM); Ratio [6]: 28
 |  | 2.3 | CCCCCCOC(=O)N[C@H]([C@@H](O)C(=O)O[C@H]1C[C@@]2(O)[C@@H](OC(=O)c3ccccc3)[C@H]3[C@](C)(C(=O)[C@H](O)C(=C1C)C2(C)C)[C@@H](O)CC1OC[C@]13OC(C)=O)C(C)(C)C (some centres undefined) | 12 | 
 |  | 0.45 | CC(=O)O[C@@]12CO[C@@H]1C[C@H](O)[C@@]1(C)C(=O)[C@H](O)C3=C(C)[C@@H](OC(=O)[C@H](O)[C@@H](NC(=O)OC(C)(C)C)c4ccccc4)C[C@@](O)([C@@H](OC(=O)c4ccccc4)[C@H]21)C3(C)C.O.O.O [DOCETAXEL] | 0.41 | solubility [7]: 6 µg/mL; Ratio [8]: 20
16 | 4.7 (≈ 5.89 µM) |  | CC(=O)O[C@@]12COC1C[C@H](O)[C@@]1(C)C(=O)[C@H](O)C3=C(C)[C@@H](OC(=O)[C@H](O)[C@@H](NC(=O)c4ccsc4)C(C)(C)C)C[C@@](O)([C@@H](OC(=O)c4ccccc4)[C@@H]12)C3(C)C (some centres undefined) | 1.2 | 
13 | 4 (≈ 4.93 µM) |  | CC(=O)O[C@@]12COC1C[C@H](O)[C@@]1(C)C(=O)[C@H](O)C3=C(C)[C@@H](OC(=O)[C@H](O)[C@@H](NC(=O)c4ccc(C)s4)C(C)(C)C)C[C@@](O)([C@@H](OC(=O)c4ccccc4)[C@@H]12)C3(C)C (some centres undefined) | 32 | 
 | 1 (≈ 1.21 µM) |  | CC(=O)O[C@@]12COC1C[C@H](O)[C@@]1(C)C(=O)[C@H](O)C3=C(C)[C@@H](OC(=O)[C@H](O)[C@@H](NC(=O)/C=C/c4cccs4)C(C)(C)C)C[C@@](O)([C@@H](OC(=O)c4ccccc4)[C@@H]12)C3(C)C (some centres undefined) |  | 
